# Measurements reported in ChEMBL document CHEMBL3414437, “Synthesis of CDDO-amino acid-nitric oxide donor trihybrids as potential antitumor agents against both drug-sensitive and drug-resistant colon cancer” (J Med Chem, 2015).
# Active and inactive are the calls of the source. The rule behind the calls is not given here.
# What was measured:
# [1] = Antiproliferative activity against human CCD-841-CoN cells assessed as inhibition of cell proliferation after 72 hrs by MTT assay; type: cell-based
# In short: (§1)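 Cells (1.0 × 10^4/well) grown overnight in DMEM with 10% FBS. Treated in triplicate with eight concentrations ([…]) of compound from DMSO stock, final DMSO <0.4%, for 72 h. MTT added for the last 4 h, formazan dissolved in DMSO, read at 570 nm. Inhibition = (Acontrol−Atreated)/Acontrol. IC50 given as mean ± SD of three independent experiments.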
# CCD-841CoN = assay: Induction of nitric oxide release in human CCD-841-CoN cells at 100 uM incubated for 150 mins by Griess assay; type: functional, cell-based
# In short: (§2)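 Cells (1 × 10^6/well) treated in triplicate with compound at 100 µM for 150 min. Lysates mixed with Griess reagent for 10 min at 37 °C and read at 540 nm. Nitrite quantified from a sodium nitrite standard curve; 0.4% DMSO-treated cells served as background. Mean ± SD of three experiments.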
# [2] = Antiproliferative activity against human HCT8 cells assessed as inhibition of cell proliferation at 1 uM after 72 hrs by MTT assay; type: functional; conditions: HCT-8, 72 h, read-out: GI
# In short: (§3)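 Cells grown in DMEM with 10% FBS and exposed to compound at 1 µM for 72 h. Proliferation measured by MTT at 570 nm and expressed as % inhibition versus untreated cells. Mean ± SD of three independent experiments.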
# HCT-8 [3] = assay: Induction of nitric oxide release in human HCT8 cells at 100 uM incubated for 150 mins by Griess assay; type: functional, cell-based; in short: as §2
# [4] = Antiproliferative activity against 5-FU resistant human HCT8 cells assessed as inhibition of cell proliferation after 72 hrs by MTT assay; type: functional, cell-based; conditions: HCT-8, 72 h; in short: as §1
# HCT-8 [5] = assay: Induction of nitric oxide release in 5-FU resistant human HCT8 cells at 100 uM incubated for 150 mins by Griess assay; type: functional, cell-based; in short: as §2
# [6] = Antiproliferative activity against 5-FU resistant human HCT8 cells assessed as inhibition of cell proliferation at 1 uM after 72 hrs by MTT assay; type: functional; conditions: HCT-8, 72 h, read-out: GI; in short: as §3
# [7] = Antiproliferative activity against human HCT8 cells assessed as inhibition of cell proliferation after 72 hrs by MTT assay; type: functional, cell-based; conditions: HCT-8, 72 h; in short: as §1
SMILES,IC50 [1] [nM],Activity (CCD-841CoN),inhibition of growth at 1 µM [2] [%],Activity (HCT-8 [3]),IC50 [4] [nM],Activity (HCT-8 [5]),inhibition of growth at 1 µM [6] [%],IC50 [7] [nM]
C[C@@H](NC(=O)[C@]12CCC(C)(C)C[C@H]1[C@H]1C(=O)C=C3[C@@]4(C)C=C(C#N)C(=O)C(C)(C)[C@@H]4CC[C@@]3(C)[C@]1(C)CC2)C(=O)OCC#CCOc1no[n+]([O-])c1S(=O)(=O)c1ccccc1,958,inactive,> 90,Active,276,Active,> 90,370
CC1(C)CC[C@]2(C(=O)N3CCC[C@H]3C(=O)OCC#CCOc3no[n+]([O-])c3S(=O)(=O)c3ccccc3)CC[C@]3(C)[C@H](C(=O)C=C4[C@@]5(C)C=C(C#N)C(=O)C(C)(C)[C@@H]5CC[C@]43C)[C@@H]2C1,1420,–,> 90,–,343,–,> 90,441
CC1(C)CC[C@]2(C(=O)NCCC(=O)OCC#CCOc3no[n+]([O-])c3S(=O)(=O)c3ccccc3)CC[C@]3(C)[C@H](C(=O)C=C4[C@@]5(C)C=C(C#N)C(=O)C(C)(C)[C@@H]5CC[C@]43C)[C@@H]2C1,1470,–,> 90,–,462,–,> 90,379
CC1(C)CC[C@]2(C(=O)N3CCC[C@H]3C(=O)OCCCOc3no[n+]([O-])c3S(=O)(=O)c3ccccc3)CC[C@]3(C)[C@H](C(=O)C=C4[C@@]5(C)C=C(C#N)C(=O)C(C)(C)[C@@H]5CC[C@]43C)[C@@H]2C1,–,inactive,–,inactive,–,inactive,–,–
CC1(C)CC[C@]2(C(=O)N3CCC[C@H]3C(=O)OCCCCCCOc3no[n+]([O-])c3S(=O)(=O)c3ccccc3)CC[C@]3(C)[C@H](C(=O)C=C4[C@@]5(C)C=C(C#N)C(=O)C(C)(C)[C@@H]5CC[C@]43C)[C@@H]2C1,–,inactive,–,inactive,–,inactive,–,–
CC1(C)CC[C@]2(C(=O)NCC(=O)OCCCCCCOc3no[n+]([O-])c3S(=O)(=O)c3ccccc3)CC[C@]3(C)[C@H](C(=O)C=C4[C@@]5(C)C=C(C#N)C(=O)C(C)(C)[C@@H]5CC[C@]43C)[C@@H]2C1,1420,–,> 90,–,339,–,> 90,356
O=c1[nH]cc(F)c(=O)[nH]1 [FLUOROURACIL],–,–,–,–,36600,–,–,910
CC1(C)CC[C@]2(C(=O)NCC(=O)OCCCOc3no[n+]([O-])c3S(=O)(=O)c3ccccc3)CC[C@]3(C)[C@H](C(=O)C=C4[C@@]5(C)C=C(C#N)C(=O)C(C)(C)[C@@H]5CC[C@]43C)[C@@H]2C1,1720,–,> 90,–,380,–,> 90,550
CC1(C)CC[C@]2(C(=O)NCC(=O)O)CC[C@]3(C)[C@H](C(=O)C=C4[C@@]5(C)C=C(C#N)C(=O)C(C)(C)[C@@H]5CC[C@]43C)[C@@H]2C1,–,–,–,inactive,2260,inactive,–,3190
CC1(C)CC[C@]2(C(=O)NCCCC(=O)OCC#CCOc3no[n+]([O-])c3S(=O)(=O)c3ccccc3)CC[C@]3(C)[C@H](C(=O)C=C4[C@@]5(C)C=C(C#N)C(=O)C(C)(C)[C@@H]5CC[C@]43C)[C@@H]2C1,1700,–,> 90,–,381,–,> 90,504
CC1(C)CC[C@]2(C(=O)NCC(=O)OCCCCOc3no[n+]([O-])c3S(=O)(=O)c3ccccc3)CC[C@]3(C)[C@H](C(=O)C=C4[C@@]5(C)C=C(C#N)C(=O)C(C)(C)[C@@H]5CC[C@]43C)[C@@H]2C1,1120,–,> 90,–,315,–,> 90,383
CC1(C)CC[C@]2(C(=O)N3CCC[C@H]3C(=O)OCCCCOc3no[n+]([O-])c3S(=O)(=O)c3ccccc3)CC[C@]3(C)[C@H](C(=O)C=C4[C@@]5(C)C=C(C#N)C(=O)C(C)(C)[C@@H]5CC[C@]43C)[C@@H]2C1,–,inactive,–,inactive,–,inactive,–,–
CC1(C)CC[C@]2(C(=O)NCC(=O)OCCOCCOc3no[n+]([O-])c3S(=O)(=O)c3ccccc3)CC[C@]3(C)[C@H](C(=O)C=C4[C@@]5(C)C=C(C#N)C(=O)C(C)(C)[C@@H]5CC[C@]43C)[C@@H]2C1,3130,–,> 90,–,562,–,> 90,872
O=S(=O)(c1ccccc1)c1c(OCC#CCO)no[n+]1[O-],–,–,–,–,36600,–,–,33500
